Measurements as given in ChEMBL document CHEMBL1142695, “Discovery of functionally selective 7,8,9,10-tetrahydro-7,10-ethano-1,2,4-triazolo[3,4-a]phthalazines as GABA A receptor agonists at the alpha3 subunit” (J Med Chem, 2005).

Tests used:
Type in all cases: cell-based
[1] = molecular target: T1, GABA-A receptor; alpha-1/beta-3/gamma-2 (Homo sapiens, UniProt P14867+P18507+P28472); test: Inhibition of [3H]Ro-151788 binding to recombinant human gamma-aminobutyric-acid A receptor alpha-1-beta-3-gamma-2 subtype expressed in L (tk-) cells
T1 sequence (P14867 whole entry): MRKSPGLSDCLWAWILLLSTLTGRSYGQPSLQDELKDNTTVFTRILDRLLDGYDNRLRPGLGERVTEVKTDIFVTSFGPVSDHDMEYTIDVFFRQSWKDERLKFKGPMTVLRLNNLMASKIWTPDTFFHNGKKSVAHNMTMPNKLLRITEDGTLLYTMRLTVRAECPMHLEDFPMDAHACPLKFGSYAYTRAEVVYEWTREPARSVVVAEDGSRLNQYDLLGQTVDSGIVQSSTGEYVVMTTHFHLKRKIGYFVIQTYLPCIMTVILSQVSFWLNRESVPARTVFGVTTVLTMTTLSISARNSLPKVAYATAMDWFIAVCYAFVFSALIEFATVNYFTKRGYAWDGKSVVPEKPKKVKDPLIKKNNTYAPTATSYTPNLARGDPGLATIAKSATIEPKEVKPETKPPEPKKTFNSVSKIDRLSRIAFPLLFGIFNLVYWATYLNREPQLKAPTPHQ
T1 sequence (P18507 whole entry): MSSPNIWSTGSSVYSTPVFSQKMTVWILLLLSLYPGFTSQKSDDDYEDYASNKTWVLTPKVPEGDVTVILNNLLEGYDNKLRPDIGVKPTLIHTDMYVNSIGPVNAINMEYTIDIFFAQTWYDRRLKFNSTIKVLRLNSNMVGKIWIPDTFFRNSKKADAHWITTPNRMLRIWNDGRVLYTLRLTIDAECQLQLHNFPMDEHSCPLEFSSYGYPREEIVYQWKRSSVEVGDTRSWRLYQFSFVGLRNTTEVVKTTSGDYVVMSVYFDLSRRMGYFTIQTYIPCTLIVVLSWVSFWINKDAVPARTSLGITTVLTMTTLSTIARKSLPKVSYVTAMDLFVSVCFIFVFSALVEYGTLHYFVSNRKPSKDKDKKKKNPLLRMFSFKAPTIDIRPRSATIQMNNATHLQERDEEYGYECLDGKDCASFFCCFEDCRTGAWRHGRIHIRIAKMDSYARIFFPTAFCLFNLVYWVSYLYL
T1 sequence (P28472 whole entry): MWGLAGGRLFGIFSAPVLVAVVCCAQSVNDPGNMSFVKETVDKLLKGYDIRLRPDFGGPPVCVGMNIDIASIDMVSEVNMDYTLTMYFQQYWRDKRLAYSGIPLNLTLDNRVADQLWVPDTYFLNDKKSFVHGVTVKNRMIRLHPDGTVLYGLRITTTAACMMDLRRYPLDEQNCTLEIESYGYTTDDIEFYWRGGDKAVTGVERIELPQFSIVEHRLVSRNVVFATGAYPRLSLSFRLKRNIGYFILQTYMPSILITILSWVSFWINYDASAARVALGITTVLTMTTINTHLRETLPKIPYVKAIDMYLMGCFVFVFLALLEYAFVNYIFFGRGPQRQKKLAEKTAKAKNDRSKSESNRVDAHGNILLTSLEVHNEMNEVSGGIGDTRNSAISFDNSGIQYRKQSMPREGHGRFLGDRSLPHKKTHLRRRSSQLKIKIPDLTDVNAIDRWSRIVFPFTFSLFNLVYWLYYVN

[2] = molecular target: GABA-A receptor; alpha-1/beta-3/gamma-2 (Homo sapiens) (UniProt P14867+P18507+P28472); test: Efficacy was measured as modulation of the current in response to GABA at hGABA alpha-1-beta-3-gamma-2 receptor expressed in Xenopus oocytes; settings: Oocyte
How it was run: (§1)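 Two-electrode voltage clamp on Xenopus oocytes expressing each receptor combination. […] Value is percent increase or decrease of the EC20 GABA current.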

[3] = molecular target: GABA-A receptor; alpha-3/beta-3/gamma-2 (Homo sapiens) (UniProt P18507+P28472+P34903); test: Efficacy was measured as modulation of the current in response to GABA at hGABA alpha-3-beta-3-gamma-2 receptor expressed in Xenopus oocytes; settings: Oocyte; how it was run: as §1
[4] = molecular target: T2, GABA-A receptor; alpha-3/beta-3/gamma-2 (Homo sapiens, UniProt P18507+P28472+P34903); test: Inhibition of [3H]Ro-151788 binding to recombinant human gamma-aminobutyric-acid A receptor alpha-3-beta-3-gamma-2 subtype expressed in L (tk-) cells
T2 sequence (P18507 whole entry): T1 sequence (P18507 whole entry)
T2 sequence (P28472 whole entry): T1 sequence (P28472 whole entry)
T2 sequence (P34903 whole entry): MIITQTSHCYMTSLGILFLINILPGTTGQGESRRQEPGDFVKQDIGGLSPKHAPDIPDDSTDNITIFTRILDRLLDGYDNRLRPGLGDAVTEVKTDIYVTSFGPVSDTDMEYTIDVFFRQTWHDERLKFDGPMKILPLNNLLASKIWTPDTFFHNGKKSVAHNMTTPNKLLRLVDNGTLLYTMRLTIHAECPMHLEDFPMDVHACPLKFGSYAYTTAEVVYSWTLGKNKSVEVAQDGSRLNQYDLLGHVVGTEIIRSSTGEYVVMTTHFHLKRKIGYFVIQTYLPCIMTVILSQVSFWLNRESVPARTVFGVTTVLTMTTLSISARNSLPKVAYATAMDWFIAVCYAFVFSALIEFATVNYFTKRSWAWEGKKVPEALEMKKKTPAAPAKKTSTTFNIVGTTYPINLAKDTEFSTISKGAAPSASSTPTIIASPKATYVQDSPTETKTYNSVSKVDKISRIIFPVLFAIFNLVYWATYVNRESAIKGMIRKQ

[5] = molecular target: GABA-A receptor; alpha-5/beta-3/gamma-2 (Homo sapiens) (UniProt P18507+P28472+P31644); test: Efficacy was measured as modulation of the current in response to GABA at hGABA alpha-5-beta-3-gamma-2 receptor expressed in Xenopus oocytes; settings: Oocyte; how it was run: as §1
[6] = molecular target: T3, GABA-A receptor; alpha-5/beta-3/gamma-2 (Homo sapiens, UniProt P18507+P28472+P31644); test: Inhibition of [3H]Ro-151788 binding to recombinant human gamma-aminobutyric-acid A receptor alpha-5-beta-3-gamma-2 subtype expressed in L (tk-) cells
T3 sequence (P18507 whole entry): T1 sequence (P18507 whole entry)
T3 sequence (P28472 whole entry): T1 sequence (P28472 whole entry)
T3 sequence (P31644 whole entry): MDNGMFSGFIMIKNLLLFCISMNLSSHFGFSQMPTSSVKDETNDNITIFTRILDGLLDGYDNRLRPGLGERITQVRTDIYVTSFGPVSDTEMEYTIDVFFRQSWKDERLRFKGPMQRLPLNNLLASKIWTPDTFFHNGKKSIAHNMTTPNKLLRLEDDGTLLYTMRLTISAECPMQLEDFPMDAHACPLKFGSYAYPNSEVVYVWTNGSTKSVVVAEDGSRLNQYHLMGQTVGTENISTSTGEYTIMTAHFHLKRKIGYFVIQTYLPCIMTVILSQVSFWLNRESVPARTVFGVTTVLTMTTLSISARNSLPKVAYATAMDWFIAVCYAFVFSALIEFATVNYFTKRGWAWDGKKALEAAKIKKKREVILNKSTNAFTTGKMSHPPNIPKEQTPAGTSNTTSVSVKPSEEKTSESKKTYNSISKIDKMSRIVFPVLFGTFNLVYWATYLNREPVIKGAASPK

[7] = molecular target: GABA-A receptor; alpha-2/beta-3/gamma-2 (Homo sapiens) (UniProt P18507+P28472+P47869); test: Efficacy was measured as modulation of the current in response to GABA at hGABA alpha-2-beta-3-gamma-2 receptor expressed in Xenopus oocytes; settings: Oocyte; how it was run: as §1
[8] = molecular target: T4, GABA-A receptor; alpha-2/beta-3/gamma-2 (Homo sapiens, UniProt P18507+P28472+P47869); test: Inhibition of [3H]Ro-151788 binding to recombinant human gamma-aminobutyric acid A receptor alpha-2-beta-3-gamma-2 subtype expressed in L (tk-) cells
T4 sequence (P18507 whole entry): T1 sequence (P18507 whole entry)
T4 sequence (P28472 whole entry): T1 sequence (P28472 whole entry)
T4 sequence (P47869 whole entry): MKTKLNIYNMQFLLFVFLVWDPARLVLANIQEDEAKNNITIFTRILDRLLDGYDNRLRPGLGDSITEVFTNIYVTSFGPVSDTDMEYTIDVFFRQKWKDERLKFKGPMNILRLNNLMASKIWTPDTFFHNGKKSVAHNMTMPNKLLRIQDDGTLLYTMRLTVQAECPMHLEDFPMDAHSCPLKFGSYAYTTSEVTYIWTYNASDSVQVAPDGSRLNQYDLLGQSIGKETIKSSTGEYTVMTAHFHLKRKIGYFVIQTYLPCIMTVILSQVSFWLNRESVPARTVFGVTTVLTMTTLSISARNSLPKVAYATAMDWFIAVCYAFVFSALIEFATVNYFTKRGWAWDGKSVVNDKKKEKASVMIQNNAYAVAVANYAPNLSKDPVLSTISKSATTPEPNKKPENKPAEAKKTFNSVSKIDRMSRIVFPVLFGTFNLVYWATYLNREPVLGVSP

`Cc1ccc(-c2nnc3c4c(c(OCc5ccccn5)nn23)C2CCC4CC2)cc1` was tested, and the Ki [1] was 310 nM, the Efficacy [2] was 9% and the Efficacy [3] was 40%. It also gave a Ki [4] of 32 nM, an Efficacy [5] of 6% and a Ki [6] of 4.7 nM. The Efficacy [7] was 14% and the Ki [8] was 120 nM.
